Source: ChEMBL document CHEMBL3393016, “Development of novel Asf1-H3/H4 inhibitors” (Bioorg Med Chem Lett, 2015)
The source made the active and inactive calls. The rule behind the calls is not given here.

Tests used:
[1] = molecular target: T1, Histone chaperone ASF1A (Homo sapiens, UniProt Q9Y294); assay: Inhibition of His-tagged human Asf1a binding with H3/H4 assessed as fluorescence intensity after 30 mins by ALPHA assay
[2] = tested on: MDA-MB-231; assay: Cytotoxicity against human MDA-MB-231 cells assessed as inhibition of cell viability at 24 uM after 24 hrs by trypan blue exclusion assay; format: functional, cell-based
Method in brief: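 MDA-MB-231 cells grown to 80% confluence, seeded at 1.5 × 10^5 cells/mL and incubated overnight. Medium then replaced with serum-free medium containing drug at 24 μM. After 1 h, FBS added to each well. Viable cell density counted by trypan blue exclusion after a further 24 h. Viability expressed as percent of DMSO-only control.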

[3] = molecular target: T1, Histone chaperone ASF1A; assay: Inhibition of globular core domain of Asf1 (unknown origin) binding with H3/H4 after 15 to 30 mins by ELISA assay
Method in brief: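 Wells coated with H3/H4 dimer at 1 μg/mL in PBS-T at 4°C overnight, then blocked with 5% milk in PBS-T. Asf1 globular core at 5 μM preincubated with compound at 100 μM (or various concentrations) for 1 h at 4°C. Samples diluted in 10 mM Tris pH 7.9, 1 mM DTT and bound to plate 1 h at room temperature. Bound Asf1 detected with anti-Asf1 and HRP secondary antibodies, then TMB for 15–30 min; OD read at 450 nm.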

T1 sequence (Q9Y294 whole entry): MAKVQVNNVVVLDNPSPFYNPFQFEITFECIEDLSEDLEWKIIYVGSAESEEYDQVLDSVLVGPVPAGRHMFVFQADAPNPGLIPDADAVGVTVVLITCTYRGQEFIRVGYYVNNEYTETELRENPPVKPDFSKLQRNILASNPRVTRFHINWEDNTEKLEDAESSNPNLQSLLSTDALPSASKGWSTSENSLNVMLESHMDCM

SMILES | IC50 [1] [µM] | inhibition [2] | further results
COc1cc(CNNC(=O)c2ccc(NC(=O)c3ccccc3)cc2)cc(Br)c1O | > 100 | – | –
COc1cc(/C=N/NC(=O)c2ccc(NC(C)=O)nc2)cc(Br)c1O | > 100 | – | –
COc1cc(/C=N/N(C)C(=O)c2ccc(NC(=O)c3ccccc3)cc2)cc(Br)c1O | > 12 | – | –
COc1cc(/C=N/NC(=O)c2ccc(NC(C)=O)cc2)cc(Br)c1O | > 100 | – | –
COc1ccc(-c2cc(C(=O)C3CCCCN3)c3ccccc3n2)cc1 (configuration not stated) | – | inactive | –
COc1cc(/C=N/NC(=O)c2ccncc2)cc(Br)c1O | > 100 | – | –
COc1cc(CCNC(=O)c2ccc(NC(=O)c3ccccc3)cc2)cc(Br)c1O | > 100 | – | –
COc1cc(/C=N/NC(=O)c2ccc(NC(=O)c3ccccc3)c(COCCN(C)C)c2)cc(Br)c1O | > 100 | – | –
COc1ccc(-c2cc([C@H](O)[C@@H]3CCCCN3)c3ccccc3n2)cc1 (racemic) | – | Active | –
O=C(N/N=C/c1ccncc1)c1ccc(NC(=O)c2ccccc2)cc1 | > 100 | – | –
COc1ccc(-c2cc([C@@H](O)[C@@H]3CCCCN3)c3ccccc3n2)cc1 (racemic) | – | Active | inhibition [3]: Active
COc1ccc(-c2cc(C(=O)N3CCOCC3)c3ccccc3n2)cc1 | – | inactive | –
COc1ccc(-c2cc(C(=O)NCCO)c3ccccc3n2)cc1 | – | inactive | –
COc1cc(/C=N/NC(=O)Cc2ccc(NC(=O)c3ccccc3)cc2)cc(Br)c1O | > 100 | – | –
COc1ccc(-c2cc(C(=O)N3CCCCC3)c3ccccc3n2)cc1 | – | inactive | –
CCN(CC)C(=O)c1cc(-c2ccc(OC)cc2)nc2ccccc12 | – | inactive | –
COc1cc(/C=N/NC(=O)C2CCOCC2)cc(Br)c1O | > 100 | – | –
O=C(N/N=C/c1cccc(OCCN2CCOCC2)c1)c1ccc(NC(=O)c2ccccc2)cc1 | > 100 | – | –
COc1ccc(-c2cc(C(=O)N(C)C)c3ccccc3n2)cc1 | – | inactive | –
COc1cc(/C=N/NC(=O)c2ccc(NC(=O)c3ccccc3)cc2)ccc1O | > 100 | – | –
COc1cc(/C=N/NC(=O)c2ccc(NC(=O)c3ccccc3)cc2)ccn1 | > 100 | – | –
O=C(N/N=C/c1cc(Br)ccc1O)c1ccncc1 | 0.6 | – | –
COc1cc(C2C(Cl)C(=O)N2NC(=O)c2ccc(N)cc2)cc(Br)c1O (configuration not stated) | – | – | inhibition [3]: Active
COc1cc(/C=N/NC(=O)c2ccccc2)cc(Br)c1O | > 100 | – | –
COc1cc(C/C=N/NC(=O)c2ccc(NC(=O)c3ccccc3)cc2)cc(Br)c1O | > 100 | – | –
COc1cc(/C=N/NC(=O)C2CCNCC2)cc(Br)c1O | > 100 | – | –
